Source: PubChem BioAssay AID651936 (NMMLSC, 2012)

System: AM2.2-beta2AR cells, FAP fluorogen binding after washes, flow cytometry
Experiment: reversibility of FAP fluorogen binding blockade, mechanism study for beta2AR internalization ligand project, AM2.2-beta2AR cells, powder sets 3 and 4 (AID 651936)
Procedure, shortened: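 Assay system: AM2.2-beta2AR cells / Buffer or medium: serum-free RPMI for compound exposure, RPMI with 1% FBS for washes / Reagent: TO1-2p at 150 nM final, added to cell aliquots / Schedule: compound exposure 90 min, 37 °C / Measured by: flow cytometry / Benchmarks: DMSO-only treated cells as negative control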

For `CN(CC(=O)N1CCN(c2ccccn2)CC1)S(=O)(=O)c1ccc(Cl)cc1`, the normalized fluorogen binding (at 0.2 µM (top of the series)) was 0.143.

`Cc1ccc(S(=O)(=O)N2CCCCC2C(=O)N2CCN(c3ccc(C(F)(F)F)cn3)CC2)cc1` (configuration not stated) gave a normalized fluorogen binding (at 100 µM (top of the series)) of 0.154.

Molecule `CN(CC(=O)N1CCN(c2ccccn2)CC1)S(=O)(=O)c1ccc(Br)cc1` has a normalized fluorogen binding (at 0.2 µM (top of the series)) of 0.145.

With `CN(CC(=O)N1CCN(c2cccc(C(F)(F)F)c2)CC1)S(=O)(=O)c1ccc(F)cc1` the normalized fluorogen binding (at 60 µM (top of the series)) was 0.233.

`CN(CC(=O)N1CCN(c2ccccn2)CC1)S(=O)(=O)c1ccccc1` was tested, and the normalized fluorogen binding (at 0.85 µM (top of the series)) was 0.218.

With `CC(=O)Nc1ccc(S(=O)(=O)N2CCCCC2c2cccnc2)cc1` (configuration not stated) the normalized fluorogen binding (at 1.4 µM (top of the series)) was 0.147 and the normalized fluorogen binding (at 60 µM (top of the series)) was 0.642.

`Cc1ccc(S(=O)(=O)N(C)CC(=O)N2CCN(c3ccccn3)CC2)cc1` showed a normalized fluorogen binding (at 0.8 µM (top of the series)) of 0.124.

In the case of `CC(C)n1nnc2cc(S(=O)(=O)N(C)CC(=O)N3CCN(c4ccccn4)CC3)ccc21`, the normalized fluorogen binding (at 60 µM (top of the series)) is reported as 0.257.

With `CCOC(=O)N1CCN(C(=O)CN(C)S(=O)(=O)c2ccc(Cl)cc2)CC1` the normalized fluorogen binding (at 10 µM (top of the series)) was 0.122.

Molecule `O=C(Nc1ccc(S(=O)(=O)N2CCCCC2c2cccnc2)cc1)c1c(F)cccc1F` (configuration not stated) has a normalized fluorogen binding (at 2 µM (top of the series)) of 0.232.

In the case of `CCCCC(=O)Nc1ccc(S(=O)(=O)N2CCCCC2c2cccnc2)cc1` (configuration not stated), the normalized fluorogen binding (at 0.3 µM (top of the series)) is reported as 0.181.
